# TNAP inh no acc = inhibitors of human TNAP without phosphate acceptor; purified TNAP, CDP-star luminescence, 30 min; AID 1012; 200,000 compounds, 0.26% hits; inhibition, % at 20 µM;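 active = tissue-nonspecific alkaline phosphatase inhibition above about 50% at 20 µM in the single-dose screen, limit read from the data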;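 also: 0% = DMSO negative control and 100% = EDTA positive control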
# Target sequence (P05186 whole entry, looked up): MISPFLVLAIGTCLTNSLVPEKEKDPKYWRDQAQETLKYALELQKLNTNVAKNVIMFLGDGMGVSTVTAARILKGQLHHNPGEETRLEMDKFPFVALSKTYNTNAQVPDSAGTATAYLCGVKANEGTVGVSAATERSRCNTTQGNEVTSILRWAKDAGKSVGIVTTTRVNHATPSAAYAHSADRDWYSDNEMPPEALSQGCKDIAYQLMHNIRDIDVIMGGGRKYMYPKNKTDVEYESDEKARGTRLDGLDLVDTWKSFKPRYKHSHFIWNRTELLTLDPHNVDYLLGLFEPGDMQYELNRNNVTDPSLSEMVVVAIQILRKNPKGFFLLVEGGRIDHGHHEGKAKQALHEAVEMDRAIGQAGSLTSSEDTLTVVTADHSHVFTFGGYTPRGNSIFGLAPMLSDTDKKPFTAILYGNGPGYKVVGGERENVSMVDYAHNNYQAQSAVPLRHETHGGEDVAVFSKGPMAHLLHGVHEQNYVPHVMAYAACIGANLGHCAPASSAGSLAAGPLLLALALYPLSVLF
# TNAP inh hiacc = blocks human TNAP under high phosphate acceptor concentration; P05186; purified TNAP, CDP-star luminescence, 1 M DEA; inhibition, % at 20 µM; 200,000 compounds, 0.03% hits; AID 1135;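 active = over 50% inhibition of tissue-nonspecific alkaline phosphatase at 20 µM in the single-dose screen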;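 also: plate controls were DMSO wells for no effect and EDTA-quenched wells as full inhibition for full effect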
# Arbovirus inh = arbovirus infection inhibition; 200,000 compounds, 0.37% hits; inhibition, % at 10 µM; arbovirus infection cell-based antiviral screen; in the data active = inhibition above about 30%
# TNAP act hiacc = increases human TNAP activity under high phosphate acceptor concentration; 200,000 tested, under 10 active; AID 1136; purified TNAP, CDP-star luminescence, 1 M DEA, 30 min; hits give high values; 0 = EDTA background, 1 = DMSO-only activity; activation factor at 20 µM; P05186;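 active = activation factor at least 2 at 20 µM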
#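 Test system – human TNAP · Doses – 20 µM single point · Incubation – 30 min, room temperature · Signal – luminescent substrate turnover signal · Read-out basis – activation factor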
# WT yeast gro inh = growth inhibition of WT yeast, mitochondrial fusion screen; mitochondrial fusion phenotypic screen, WT strain; inhibition, % at 10 µM; 190,000 compounds, 2.1% hits; AID 1362; in the data active = inhibition above about 58%; tested in S. cerevisiae
# Numbers without * were called inactive. An excerpt weighted towards active compounds, which were near 2.6% of everything screened.
SMILES,TNAP inh no acc,TNAP inh hiacc,Arbovirus inh,TNAP act hiacc,WT yeast gro inh
O=C1C=C(Nc2ccccc2)c2ccccc2C1=O,10,20,-22,0.8,74*
Cc1ccc(C)c(-c2cc(C(=O)Nc3nccs3)c3ccccc3n2)c1,1,-3,18,1,61*
CCCC1CCC(c2nc(-c3cccnc3)no2)CC1 (stereo not given),-2,-4,-7,1,31
O=C(COC(=O)C12CC3CC(CC(C3)C1)C2)NC12CC3CC(CC(C3)C1)C2,-4,-3,-7,1,80*
CC(C)C(NS(=O)(=O)c1cccs1)C(=O)NCc1ccc2c(c1)OCO2 (stereo not given),-3,-1,-2,1,-3
CCOc1cccc(-c2nnc3sc(C4CCCCC4)nn23)c1,0,-10,-44,1.1,71*
COc1ccc(NC(=O)CN2CCN(C3c4ccccc4-c4ccccc43)CC2)cc1,-11,-2,-16,1,5
Cc1nn2c([nH]c(=O)c3ccccc32)c1C=O,-8,-6,6,1.1,15
CC(C)CNC(=O)CC(=O)N/N=C/c1ccc(F)cc1,-8,-2,-1,1,-2
C=CCN(CC=C)C(=S)NC(=O)c1ccc(-c2ccccc2)cc1,-2,1,-15,1,66*
c1ccc(-c2nc(NCc3cccnc3)c3oc4ccccc4c3n2)cc1,-9,-2,-22,1,72*
CCC(NS(=O)(=O)c1c(C)[nH]c(=O)[nH]c1=O)C12CC3CC(CC(C3)C1)C2 (stereo not given),0,-1,7,1,64*
O=C1c2cccc3c(N4CCCCC4)ccc(c23)C(=O)N1c1ccccn1,1,10,21,0.9,-8
CCOC(=O)c1sc(NC(=O)/C=C/c2cnn(CC)c2C)c(C(=O)OCC)c1C,4,-1,-20,1,63*
CCc1ccc(-c2nc(CN3CCC(C(=O)NCCN(CC)c4ccccc4)CC3)c(C)o2)cc1,-182,-52,-35,1.5,71*
O=C(COC(=O)c1cc[n+]([O-])cc1)Nc1cccc(Cl)c1Cl,-12,-3,6,1,0
Cc1ccc(-n2[nH]c(C)c(/C=N/Nc3ccc([N+](=O)[O-])cc3[N+](=O)[O-])c2=O)cc1C,32,47,-24,0.5,70*
COC(=O)Cc1ccc(N(Cc2ccccc2F)S(=O)(=O)c2ccc(Cl)cc2)cc1,-9,-5,2,1,69*
O=C(CN1CCCCCC1)N/N=C/c1cccs1,-12,-5,46*,1.1,4
CCCn1c(CN(Cc2ccccc2)Cc2ccccc2)nc2c1c(=O)n(C)c(=O)n2C,-5,-4,-22,1,77*
CC(c1cccs1)N(Cc1ccco1)C(=S)Nc1ccccc1Cl (stereo not given),-10,-5,8,1,63*
COc1ccc(NC(C)C(=O)Nc2cc(C(F)(F)F)ccc2N2CCOCC2)c(OC)c1 (stereo not given),-11,0,-14,1,49
CCn1cc(C(=O)OCC(=O)c2cc(C)n(-c3ccc(OC(F)F)cc3)c2C)c(=O)c2ccc(C)nc21,-13,3,2,1,49
O=C(C1CCN(Cc2ccc(Cl)cc2)CC1)N1CCN(C(c2ccccc2)c2ccccc2)CC1,-29,-2,-35,1,56
Cc1nn(-c2ccccc2)c(C)c1/C=N/NC(=O)c1cc(-c2ccccc2)n[nH]1,98*,22,2,0.8,8
SMILES,TNAP inh no acc,TNAP inh hiacc,Arbovirus inh,TNAP act hiacc,WT yeast gro inh
COc1ccc(NC(=O)Cn2c(=O)n(-c3ccc(OC)cc3OC)c(=O)c3c(C)c(C)sc32)cc1,-13,2,3,1,-6
CC(=O)NC1=NN(C(C)=O)C(c2sccc2C)S1 (stereo not given),-11,0,-13,1,-7
COC(=O)C1=C(SC)N(c2ccccc2)C(c2ccccc2)CC1=O (stereo not given),-1,3,5,1,6
CC1C/C(=C/c2ccco2)C(=O)/C(=C/c2ccco2)C1 (stereo not given),9,11,5,0.9,12
CC1CCCN(C(=O)c2cccc(S(=O)(=O)Nc3cc(C(F)(F)F)ccc3Cl)c2)C1 (stereo not given),-6,6,42*,0.9,26
Cc1ccc(CSc2nnc(NC(=O)C3COc4ccccc4O3)s2)cc1 (stereo not given),9,4,56*,1,14
CCCC1CCC(c2ccc(C(N)=O)cc2)CC1 (stereo not given),2,-3,14,1,2
Cc1cc(NCCCn2ccnc2)n2nc(C)c(-c3ccccc3)c2n1,-3,-2,-12,1,-5
Cc1cc(NC(=O)CCN2C(=O)C3C4CCC(C4)C3C2=O)c(C)cc1Br (stereo not given),-12,-6,0,1.1,14
Cc1nc(NC(=O)/C=C/c2ccco2)sc1C,-5,1,-14,1,-1
COc1ccc(/C=C/C(=O)c2ccccc2)cc1COc1ccc(F)cc1,-5,-3,4,1,-8
Cc1ccc(Cn2ncc3c(N4CCN(Cc5ccc(Cl)cc5)CC4)ncnc32)cc1,0,-8,0,1.1,64*
Cc1cccc(C)c1NC(=S)N(CCCN1CCOCC1)Cc1cccnc1,-6,1,6,1,7
C=CCn1c(COc2ccccc2F)nnc1SCC(=O)NC(=O)NCc1ccco1,-14,-7,5,1.1,-11
O=C(COc1ccc(Br)cc1)N1CCN(c2ccc([N+](=O)[O-])c(N3CCCCC3)c2)CC1,8,10,13,0.9,16
Cc1sc(NC(=O)c2ccccc2)c(C(c2ccc(Cl)cc2)N2CCN(CCO)CC2)c1C (stereo not given),-3,-2,-38,1,91*
Cc1ccc(N=Nc2c(C)[nH]n(C(N)=S)c2=O)cc1C,-7,7,-16,0.9,60*
COc1ccc(C2C(C#N)=C(SC)NC3=C2C(=O)CC(C)(C)C3)cc1 (stereo not given),-14,-5,-2,1.1,79*
Cc1[nH]n(-c2ccccc2)c(=O)c1/C=N/NC(=O)c1cccc([N+](=O)[O-])c1,4,-6,-26,1.1,-8
O=C(N/N=C/C=C\c1ccccc1[N+](=O)[O-])c1ccccn1,-72,2,-4,1,-2
CCOc1cccc(/C=N/NC(=S)Nc2ccccc2[N+](=O)[O-])c1O,-99,14,-19,0.9,17
O=C(NCc1cccs1)c1cc(-c2ccccc2)nc2ccccc12,2,3,5,1,-5
O=C(CSc1ncnc2c(-c3ccc(Cl)cc3)nsc12)c1ccccc1,7,0,2,1,78*
CC(=O)Oc1ccc(N2C(=O)C3C4C=CC(CO)(O4)C3C2=O)cc1 (stereo not given),-3,-9,11,1.1,23
Cc1onc(-c2ccccc2Cl)c1C(=O)Nc1nnc(-c2ccc(F)cc2)s1,-8,-2,8,1,51
N#CCCn1ncn(-c2ccccc2)c1=S,-12,-4,5,1,0
CC(C)(C)n1nc2c(c1NC(=O)c1cccc(C(F)(F)F)c1)CS(=O)C2 (stereo not given),-12,-3,-5,1,-19
Cc1csc(NC(=O)c2cc(-c3ccccc3)nc3ccccc23)n1,-8,4,6,1,62*
CCOc1ccc(C2CC(=O)n3nc(C45CC6CC(CC(C6)C4)C5)nc3S2)cc1OC (stereo not given),85*,-3,-8,1,3

# Screening data from PubChem.
